Assay results: ChEMBL document CHEMBL1147664, “(S)-4,5-dihydro-2-(2-hydroxy-4-hydroxyphenyl)-4-methyl-4-thiazolecarboxylic acid polyethers: a solution to nephrotoxicity” (J Med Chem, 2006); call rule not given here

Columns and labels:
Rattus norvegicus [1] = experiment: Iron-clearing efficiency in non-iron-overloaded Sprague-Dawley rat at 300 umol/kg, sc; type: functional
In short: (§1)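 Bile-duct-cannulated, non-iron-overloaded male Sprague-Dawley rats (400–450 g), single 300 μmol/kg dose po or sc, given in water or as the monosodium salt depending on compound. Bile collected at 3-h intervals for 24 h; urine at 24 h. Efficiency = (treated minus control iron excretion) / theoretical output, as percent; mean ± SEM.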

Sapajus apella [2] = experiment: Iron-clearing efficiency in iron-loaded Cebus apella at 150 umol/kg, po; type: functional
In short: (§2)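 Cebus apella monkeys (3.5–4 kg), iron overloaded with iv iron dextran (about 500 mg Fe/kg), used at least 60 d later; single 150 μmol/kg dose. Feces and urine collected every 24 h from 4 d before to 5 d after dosing; iron by flame atomic absorption. Efficiency = (2-day post-drug iron minus mean 4-day baseline) / theoretical output, as percent; mean ± SEM.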

Rattus norvegicus [3] = experiment: Iron-clearing efficiency in non-iron-overloaded Sprague-Dawley rat at 300 umol/kg, po; type: functional; in short: as §1
[4] = Apparent partition coefficient of the compound at pH7.4; type: physicochemical; conditions: octanol/water, pH 7.4; read-out: LogD7.4
In short: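 Apparent partition coefficient by shake-flask direct method between octanol and TRIS buffer, pH 7.4; reported as log of the fraction in the octanol layer (log P_app).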

Rattus norvegicus [5] = experiment: Distribution in Sprague-Dawley rat pancreas at 300 umol/kg, sc after 2 hrs; type: ADME, organism-based; conditions: in vivo
In short: (§3)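 Male Sprague-Dawley rats (250–350 g), single sc 300 μmol/kg dose; euthanized by CO2 at 2, 4, 6, 8 h (n = 3 per time point). Citrated cardiac-puncture plasma; tissues homogenized in water 1:2 (w/v), proteins precipitated with methanol at −20 °C, filtered. Reversed-phase HPLC with UV at 310 nm; levels from calibration curves, as nmol/g wet weight; detection limit about 5 nmol/g.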

Rattus norvegicus [6] = experiment: Distribution in Sprague-Dawley rat liver at 300 umol/kg, sc after 8 hrs; type: ADME, organism-based; conditions: in vivo; in short: as §3
Plasma = experiment: Distribution in Sprague-Dawley rat plasma at 300 umol/kg, sc; type: ADME; conditions: read-out: Cp; in short: as §3
Rattus norvegicus [7] = experiment: Distribution in Sprague-Dawley rat heart at 300 umol/kg, sc after 2 hrs; type: ADME, organism-based; conditions: in vivo; in short: as §3
Rattus norvegicus [8] = experiment: Distribution in Sprague-Dawley rat kidney at 300 umol/kg, sc after 2 hrs; type: ADME, organism-based; conditions: in vivo; in short: as §3
Rattus norvegicus [9] = experiment: Distribution in Sprague-Dawley rat liver at 300 umol/kg, sc after 2 hrs; type: ADME, organism-based; conditions: in vivo; in short: as §3
Rattus norvegicus [10] = experiment: Distribution in Sprague-Dawley rat kidney at 300 umol/kg, sc after 8 hrs; type: ADME, organism-based; conditions: in vivo; in short: as §3
Sapajus apella [11] = experiment: Iron-clearing efficiency in iron-loaded Cebus apella at 150 umol/kg, sc; type: functional; in short: as §2
[12] = Distribution in Sprague-Dawley rat plasma at 300 umol/kg, sc after 2 hrs; type: ADME, organism-based; in short: as §3
Rattus norvegicus [13] = experiment: Nephrotoxicity in rat at 300 umol/kg; conditions: in vivo
[14] = Distribution in Sprague-Dawley rat plasma at 300 umol/kg, sc after 8 hrs; type: ADME, organism-based; in short: as §3
Rattus norvegicus [15] = experiment: Distribution in Sprague-Dawley rat pancreas at 300 umol/kg, sc after 8 hrs; type: ADME, organism-based; conditions: in vivo; in short: as §3
Rattus norvegicus [16] = experiment: Distribution in Sprague-Dawley rat heart at 300 umol/kg, sc after 4 hrs; type: ADME, organism-based; conditions: in vivo; in short: as §3
Rattus norvegicus [17] = experiment: Distribution in Sprague-Dawley rat heart at 300 umol/kg, sc after 8 hrs; type: ADME, organism-based; conditions: in vivo; in short: as §3

Compound	logD [4]	Drug uptake (Rattus norvegicus [5])	Activity (Rattus norvegicus [1])	Activity (Sapajus apella [2])	Activity (Rattus norvegicus [3])	Activity (Sapajus apella [11])	also measured
COCCOCCOCCOc1ccc(C2=N[C@@](C)(C(=O)OC(C)C)CS2)c(O)c1	–	–	22.1%	19.5%	13.9%	–	–
CC1(C)SC(c2ccc(O)cc2O)=N[C@H]1C(=O)O	-0.91	–	–	–	–	–	–
COc1ccc(C2=N[C@@](C)(C(=O)O)CS2)c(O)c1	–	38 nmol/g	–	–	6.6%	–	concentration at 2 h [12]: 470 µM; Activity (Rattus norvegicus [13]): Active; concentration at 8 h [14]: 75 µM
CCOC(=O)[C@@]1(C)CSC(c2ccc(OCCOCCOCCOC)cc2O)=N1	–	–	11.4%	–	–	17.9%	–
COCCOCCOCCOc1ccc(C2=N[C@@](C)(C(=O)O)CS2)c(O)c1	-1.1	30 nmol/g	8.7%	25.4%	5.5%	30.4%	Drug uptake (Rattus norvegicus [15]): 3 nmol/g; concentration (Plasma): < 10 µM; Drug uptake (Rattus norvegicus [16]): 5 nmol/g; Drug uptake (Rattus norvegicus [7]): 9 nmol/g; Drug uptake (Rattus norvegicus [8]): 41 nmol/g; Drug uptake (Rattus norvegicus [10]): < 10 nmol/g; Drug uptake (Rattus norvegicus [17]): 2 nmol/g

Continued, in another order:

logD [4]	Drug uptake (Rattus norvegicus [5])	Compound	Activity (Rattus norvegicus [1])	Activity (Sapajus apella [2])	Activity (Rattus norvegicus [3])	Activity (Sapajus apella [11])	also measured
-0.93	–	O=C(O)[C@H]1CSC(c2ccccc2O)=N1	–	–	–	–	–
–	6 nmol/g	C[C@]1(C(=O)O)CSC(c2ccc(O)cc2O)=N1 [DEFERITRIN]	1.1%	16.8%	1.1%	15.9%	Drug uptake (Rattus norvegicus [6]): 12 nmol/g; concentration (Plasma): < 10 µM; Drug uptake (Rattus norvegicus [7]): 5 nmol/g; Drug uptake (Rattus norvegicus [8]): 100 nmol/g; Drug uptake (Rattus norvegicus [9]): 48 nmol/g; Drug uptake (Rattus norvegicus [10]): 9 nmol/g
-0.34	–	C[C@]1(C(=O)O)CSC(c2ccccc2O)=N1	–	–	–	–	–
-0.34	–	CC1(C)SC(c2ccccc2O)=N[C@H]1C(=O)O	–	–	–	–	–
